Measurements as given in PMC4524557 (RSC advances, 2015).
Converted amounts (≈) assume the structure as drawn.

Assays:
[1] = tested on: S. aureus UAMS-1 biofilms; test: Disruption of established biofilms; type: cell-based, Staphylococcus aureus; settings: UAMS-1, at 6.25 μM
[2] = tested on: S. aureus USA300 biofilms; test: Inhibition of biofilm formation; type: cell-based, Staphylococcus aureus; settings: USA300, between 3.1 and 12.5 μM
[3] = tested on: S. aureus USA400 biofilms; test: Inhibition of biofilm formation; type: cell-based, Staphylococcus aureus; settings: USA400, all tested concentrations from 1.56 to 12.5 μM
[4] = tested on: biofilm; settings: lower concentrations ineffective; cited from earlier work
[5] = tested on: Staphylococcus aureus UAMS-1; test: MIC determination; type: cell-based; settings: UAMS1, read-out: MIC UAMS-1
[6] = tested on: Staphylococcus aureus USA300; test: MIC determination; type: cell-based; settings: USA300, read-out: MIC SA
[7] = tested on: S. aureus USA200 biofilms; test: Disruption of established 24 h biofilms; type: cell-based, Staphylococcus aureus; settings: USA200, at 6.25 μM
[8] = tested on: Staphylococcus aureus Mu50; test: MIC determination; type: cell-based; settings: MU50, read-out: MIC Mu50
[9] = tested on: Staphylococcus aureus USA400; test: MIC determination; type: cell-based; settings: USA400, read-out: MIC USA400
[10] = tested on: S. aureus USA400 biofilms; test: Disruption of established 24 h biofilms; type: cell-based, Staphylococcus aureus
[11] = tested on: Staphylococcus aureus USA200; test: MIC determination; type: cell-based; settings: USA200, read-out: MIC USA200
[12] = tested on: Klebsiella pneumoniae; test: MIC determination; type: cell-based; settings: K. pneumoniae
[13] = tested on: S. aureus USA300 biofilms; test: Disruption of established 24 h biofilms; type: cell-based, Staphylococcus aureus; settings: USA300 24 h biofilm
Outline: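 USA300 from log phase was grown in wells for 24 h at 37°C to form biofilms, then washed with saline. The 10X test compound, alone or with daptomycin or vancomycin, was added with fresh TSB for another 24 h at 37°C. In combinations the test compound ran 1.56-0.20 µM and the antibiotic 6.25-0.78 µM. Daptomycin medium had 2 mM Ca2+. Wells got fresh TSB plus XTT for 2 h at 37°C, then A450 was read as % of untreated biofilm.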

[14] = tested on: Pseudomonas aeruginosa PAO1; test: MIC determination; type: cell-based; settings: PAO1, read-out: MIC PA

With `CCCCCCCCCC(=O)N[C@@H](Cc1c[nH]c2ccccc12)C(=O)N[C@H](CC(N)=O)C(=O)N[C@@H](CC(=O)O)C(=O)N[C@@H]1C(=O)NCC(=O)N[C@@H](CCCN)C(=O)N[C@@H](CC(=O)O)C(=O)N[C@H](C)C(=O)N[C@@H](CC(=O)O)C(=O)NCC(=O)N[C@H](CO)C(=O)N[C@@H]([C@H](C)CC(=O)O)C(=O)N[C@@H](CC(=O)c2ccccc2N)C(=O)O[C@@H]1C` [Daptomycin] as the compound, how does the established biofilms disrupted [1] read?
The established biofilms disrupted was ~ 70%.

And the “inhibition of biofilm growth” value [2]?
The value was 80%.

And the “inhibition of biofilm formation” value [3]?
Its value is 100%.

And the “concentration with anti-biofilm activity” value [4]?
Its value is 5 mg/mL.

And the MIC [5]?
Its MIC is > 12.5 µM.

And the MIC [6]?
Its MIC is 0.78 µM (≈ 1.26 µg/mL).

What about the established biofilms disrupted [7] of the same compound?
Its established biofilms disrupted is 80%.

And the MIC [8]?
Its MIC is 3.1 µM (≈ 5.02 µg/mL).

What about the MIC [9] of the same compound?
Its MIC is 0.78 µM (≈ 1.26 µg/mL).

What about the “concentration disrupting established biofilms” value [10] of the same compound?
The value was 6.2 to 12.5 µM.

What about the MIC [11] of the same compound?
The MIC was 0.78 µM (≈ 1.26 µg/mL).

For `CN[C@H](CC(C)C)C(=O)N[C@H]1C(=O)N[C@@H](CC(N)=O)C(=O)N[C@H]2C(=O)N[C@H]3C(=O)N[C@H](C(=O)N[C@H](C(=O)O)c4cc(O)cc(O)c4-c4cc3ccc4O)[C@H](O)c3ccc(c(Cl)c3)Oc3cc2cc(c3O[C@@H]2O[C@H](CO)[C@@H](O)[C@H](O)[C@H]2O[C@H]2C[C@](C)(N)[C@H](O)[C@H](C)O2)Oc2ccc(cc2Cl)[C@H]1O` [Vancomycin], which established biofilms disrupted [1] is on record?
Its established biofilms disrupted is ~ 70%.

And the “MIC KP” value [12]?
The value was > 25 µM.

What about the “inhibition of biofilm growth” value [2] of the same compound?
The value was 80%.

What about the “inhibition of biofilm formation” value [3] of the same compound?
Its value is 100%.

And the biofilm disruption alone ([13]; 3.1 μM vancomycin by itself)?
Its biofilm disruption alone is “unable to completely disrupt the biofilm”.

What about the “biofilm disruption by combination” value ([13]; 3.1 μM vancomycin with 0.20 μM C14-RRR) of the same compound?
Its value is “disrupt nearly all the biofilms”.

And the MIC [5]?
Its MIC is > 12.5 µM.

What about the MIC [14] of the same compound?
Its MIC is > 25 µM.

What about the MIC [6] of the same compound?
Its MIC is 0.78 µM (≈ 1.13 µg/mL).

And the established biofilms disrupted [7]?
Its established biofilms disrupted is 80%.

And the MIC [8]?
The MIC was 1.56 µM (≈ 2.26 µg/mL).

And the MIC [9]?
The MIC was 0.78 µM (≈ 1.13 µg/mL).

And the “concentration disrupting established biofilms” value [10]?
Its value is 6.2 to 12.5 µM.

What about the MIC [11] of the same compound?
Its MIC is 0.35 µM (≈ 0.507 µg/mL).
